In ChEMBL document CHEMBL3244407, “Synthesis of spiro[tetralin-2,2'-pyrrolidine] and spiro[indan-2,2'-pyrrolidine] derivatives as potential analgesics” (J Med Chem, 1978):
The source made the active and inactive calls. The calls are words filed in the database; no cut-off is given here.

Experiments:
Mus musculus [1] = test: Analgesic activity in mouse assessed as inhibition of acetic acid-induced writhing response at 30 mg/kg, po administered 30 mins prior to acetic acid-challenge relative to control; type: functional
Method in brief: (§1)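 Mice in groups, dosed orally with vehicle or compound; 30 min later given dilute acetic acid ip (0.4 mL, 0.25%). Total squirming movements counted.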

Mus musculus [2] = test: Antidepressant activity in mouse assessed as reversal of reserpine-induced hypothermia measured as cumulative temperature rise at 30 mg/kg administered 17 hrs post reserpine-challenge; type: functional
Method in brief: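 Groups of six mice pretreated with reserpine 2 mg/kg sc; compound given 17 h later. Gastric temperature read just before dosing (t0) and at 2, 4 and 6 h. Cumulative rise T = (t2 + t4 + t6) − 3t0, averaged per group, in °C.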

Mus musculus [3] = organism: Mus musculus; test: Neurotoxicity in mouse by stationary rod test; type: toxicity, organism-based; details: in vivo
Mus musculus [4] = organism: Mus musculus; test: Effect on CNS activity in mouse by maximal electroshock test; type: functional, organism-based; details: Central nervous system
Mus musculus [5] = organism: Mus musculus; test: Effect on CNS activity in mouse by maximal metrazole shock test; type: functional, organism-based; details: Central nervous system
Mus musculus [6] = organism: Mus musculus; test: Effect on locomotor activity in mouse; type: functional, organism-based
Mus musculus [7] = organism: Mus musculus; test: animal or person; type: functional; details: route oral
Mus musculus [8] = organism: Mus musculus; test: Analgesic activity in mouse by hot-plate test; type: functional
Mus musculus [9] = test: Analgesic activity in mouse assessed as inhibition of acetic acid-induced writhing response at 100 mg/kg, po administered 30 mins prior to acetic acid-challenge relative to control; type: functional; method in brief: as §1

Row | SMILES | inhibition in vivo at 30 mg/kg (Mus musculus [1]) | T (Mus musculus [2]) | Activity (Mus musculus [3]) | Activity (Mus musculus [4]) | Activity (Mus musculus [5]) | Activity (Mus musculus [6]) | inhibition in vivo at 10 mg/kg (Mus musculus [7]) | ED50 (Mus musculus [8]) | inhibition in vivo at 100 mg/kg (Mus musculus [9])
1 | Br.Oc1ccc2c(c1)CCC1(CCCN1)C2 (stereo not given) | 0% | 0.7 °C | Non-toxic | inactive | inactive | inactive |  |  | 
2 | Br.COc1ccc2c(c1)CCC1(CCCN1C)C2 (stereo not given) | 75% | 1.2 °C | Non-toxic | inactive | inactive | inactive |  |  | 
3 | Cl.c1ccc2c(c1)CCC1(CCCN1)C2 (stereo not given) |  | 4.5 °C | Non-toxic | inactive | inactive | inactive | 100% | 7.1 mg/kg | 
4 | COc1ccc2c(c1)CCC1(CCCN1)C2.Cl (stereo not given) | 50% | 0.2 °C | Non-toxic | inactive | inactive | inactive |  |  | 
5 | Cl.c1ccc2c(c1)CC1(CCCN1)C2 |  | 5.1 °C | Non-toxic | inactive | inactive | inactive | 50% | > 30 mg/kg | 
6 | Br.CN1CCCC12CCc1cc(O)ccc1C2 (stereo not given) | 75% | 0.7 °C | Non-toxic | inactive | inactive | inactive |  |  | 
7 | CN1CC[C@]23c4c5ccc(O)c4O[C@H]2[C@@H](O)C=C[C@H]3[C@H]1C5.Cl [MORPHINE HYDROCHLORIDE] |  | 0.3 °C |  |  |  |  | 100% |  | 
8 | CN1CCCC12CCc1ccccc1C2.Cl (stereo not given) |  | 2.7 °C | Non-toxic | inactive | inactive | inactive | 100% | 7.4 mg/kg | 
9 | CN1CCCC12Cc1ccccc1C2.Cl |  | 5.1 °C | Non-toxic | inactive | inactive | inactive |  |  | 50%
10 | CN(C)CCCN1c2ccccc2CCc2ccccc21 [IMIPRAMINE] | 50% | 8 °C |  |  |  |  |  |  | 
